In data set [1] the test system is Radical scavenging activity. The data set can be described thus: Antioxidant activity assessed as DPPH free radical scavenging activity by spectrophotometry. The format is functional. Put shortly: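 DPPH radical decrease read spectrophotometrically as absorbance at 520 nm. Percent interaction = (1 − test absorbance/control absorbance) × 100, with test means from N = 3 and control means from N = 8. EC50 is the concentration giving a 50% drop in DPPH absorbance, obtained by nonlinear regression. NDGA and α-tocopherol served as positive controls.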
For orientation: DPPH is a stable violet radical that fades when it is reduced.

The test system of data set [2] is HaCaT. The data set can be described thus: Cytotoxicity against human HaCaT cells assessed as LDH release at 2 uM after 4 hrs. In kind it is cell-based. Put shortly:
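HaCaT cells were exposed to test compound for 4 h at 37 °C. Extracellular LDH activity was measured by the UV method with pyruvate and NADH and expressed in mU/mL. The vehicle control was 0.2% DMSO in culture medium, and Brij 35 with ultrasound was the positive control. N = 3, SD < 10%.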
(LDH in the medium is a marker of cell lysis.)

Data set [3] relates to HaCaT. The data set can be described thus: Antiproliferative activity against human HaCaT cells after 48 hrs by phase contrast microscopy. The format is functional, cell-based. Put shortly: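 HaCaT human keratinocytes were grown in DMEM with 10% fetal calf serum, penicillin and streptomycin at 37 °C under 8% CO2. After 48 h of exposure, dispersed cells were counted by phase-contrast microscopy. Inhibition = (1 − test/control) × 100, with test N = 3 and control N = 6–8. Significance was tested by Student's t-test. IC50 was obtained by nonlinear regression.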

In ChEMBL document CHEMBL1275313, “Synthesis and biological evaluation of novel 10-benzyl-substituted 4,5-dichloro-10H-anthracen-9-ones as inhibitors of keratinocyte hyperproliferation” (Eur J Med Chem, 2010) one finds EC50, Activity and IC50 data, which are given here for 29 molecules.

In general, EC50 refers to the concentration at which the effect is half-maximal. Usually IC50 stands for the concentration at which inhibition is half-maximal. For the molecule `COc1cccc(CC2c3c(Cl)cccc3C(=O)c3cccc(Cl)c32)c1`, the EC50 in data set [1] is above 50 µM. Besides, the Activity in the data set with HaCaT [2] is reported as 65 mU/ml. The same molecule yielded an IC50 in the data set on HaCaT [3] of 2 µM.

On to `COc1ccc(CC2c3c(Cl)cccc3C(=O)c3cccc(Cl)c32)cc1OC`, for which the EC50 in data set [1] is above 50 µM. In addition, in the data set with HaCaT [2], the Activity is listed as 68.4 mU/ml. Also, the midpoint of inhibition in the data set on HaCaT [3], the IC50, lay at 5 µM.

Take `O=C1c2cccc(Cl)c2C(Cc2cccc([N+](=O)[O-])c2)c2c(Cl)cccc21`: the EC50 in data set [1] was above 50 µM. In addition, the Activity in the data set on HaCaT [2] turned out to be 69.9 mU/ml. In the data set on HaCaT [3], this molecule registered an IC50 of 5 µM.

With `COc1ccc(CC2c3c(Cl)cccc3C(=O)c3cccc(Cl)c32)cc1OCc1ccccc1`, the concentration for a half-maximal effect (EC50) in data set [1] is above 50 µM. For the same molecule, in the data set on HaCaT [3], the IC50 was above 50 µM.

On to `COc1ccccc1CC1c2c(Cl)cccc2C(=O)c2cccc(Cl)c21`, for which the EC50 in data set [1] was above 50 µM. For the same molecule, the IC50 with HaCaT [3] was above 50 µM.

On to `O=C1c2cccc(Cl)c2C(Cc2ccccc2Cl)c2c(Cl)cccc21`, for which the EC50 in data set [1] was above 50 µM. This molecule displayed an IC50 in the data set with HaCaT [3] of 30 µM.

Regarding `O=C1c2cccc(Cl)c2C(Cc2ccc(Cl)cc2)c2c(Cl)cccc21`, the half-maximal effective concentration (EC50) in data set [1] was above 50 µM. For the same molecule, half-maximal inhibition in the data set on HaCaT [3] (IC50) was put at 36 µM.

Take `COc1ccc(OC)c(CC2c3c(Cl)cccc3C(=O)c3cccc(Cl)c32)c1`: the 50% effective concentration (EC50) in data set [1] was above 50 µM. The Activity in the data set on HaCaT [2] stood at 60.6 mU/ml. The same molecule registered an IC50 with HaCaT [3] of 3.8 µM.

As to `O=C1c2cccc(Cl)c2Cc2c(Cl)cccc21`, the EC50 in data set [1] amounted to 29.5 µM. For the same molecule, the Activity in the data set on HaCaT [2] was 64.4 mU/ml.

As for `O=C1c2cccc(Cl)c2C(Cc2ccc(O)cc2)c2c(Cl)cccc21`, the EC50 in data set [1] is above 50 µM. The same molecule had an IC50 in the data set on HaCaT [3] of 19 µM.

For `O=C1c2cccc(Cl)c2C(Cc2ccc(OCc3ccccc3)cc2)c2c(Cl)cccc21`, the EC50 in data set [1] is above 50 µM. Also, half-maximal inhibition in the data set on HaCaT [3] (IC50) required 36 µM.

Turning to `O=C1c2cccc(Cl)c2C(Cc2ccc(O)c(O)c2)c2c(Cl)cccc21`, the EC50 in data set [1] turned out to be 6.3 µM. Further, the Activity in the data set with HaCaT [2] turned out to be 76.6 mU/ml. Also, 18 µM corresponded to half-maximal inhibition in the data set on HaCaT [3] (IC50).

Turning to `O=C1c2cccc(Cl)c2C(Cc2ccccc2)c2c(Cl)cccc21`, the EC50 in data set [1] was above 50 µM. Besides, in the data set with HaCaT [2], the Activity turned out to be 69.6 mU/ml. It took 4.3 µM to reach half-maximal inhibition in the data set with HaCaT [3] (IC50).

With `O=C1c2cccc(Cl)c2C(Cc2ccccc2[N+](=O)[O-])c2c(Cl)cccc21`, the EC50 in data set [1] is above 50 µM. In the data set with HaCaT [3], this molecule yielded an IC50 above 50 µM.

Take `O=C1c2cccc(Cl)c2C(Cc2ccc([N+](=O)[O-])cc2)c2c(Cl)cccc21`: in data set [1], the EC50 is above 50 µM. In the data set on HaCaT [3], the IC50 was above 50 µM.

For the molecule `O=C1c2c(O)cccc2Cc2cccc(O)c21` [ANTHRALIN], in data set [1], the EC50 stood at 16.7 µM. Besides, the Activity in the data set on HaCaT [2] was found to be 122.8 mU/ml.

Consider `O=C1c2cccc(Cl)c2C(Cc2cccc(OCc3ccccc3)c2)c2c(Cl)cccc21`, for which, in data set [1], the EC50 is above 50 µM. This molecule also showed an IC50 in the data set with HaCaT [3] of 22 µM.

Regarding `COc1cc(CC2c3c(Cl)cccc3C(=O)c3cccc(Cl)c32)cc(OC)c1`, in data set [1], the EC50 was above 50 µM. In addition, the IC50 with HaCaT [3] came out at 24 µM.

Turning to `O=C1c2cccc(Cl)c2C(Cc2ccc([N+](=O)[O-])cc2[N+](=O)[O-])c2c(Cl)cccc21`, the EC50 in data set [1] is above 50 µM. The same molecule registered an IC50 in the data set on HaCaT [3] of 17 µM.

On to `O=C1c2cccc(Cl)c2C(Cc2ccc(OCc3ccccc3)c(OCc3ccccc3)c2)c2c(Cl)cccc21`, for which the EC50 in data set [1] is above 50 µM. In addition, the IC50 in the data set with HaCaT [3] is above 50 µM.

For `O=C1c2cccc(Cl)c2C(c2ccccc2)c2c(Cl)cccc21`, the half-maximal effective concentration (EC50) in data set [1] is above 50 µM. This molecule showed an IC50 in the data set on HaCaT [3] above 50 µM.

Turning to `Cc1ccc(CC2c3c(Cl)cccc3C(=O)c3cccc(Cl)c32)cc1`, the EC50 in data set [1] was above 50 µM. In the data set with HaCaT [3], this molecule showed an IC50 of 44 µM.

On to `COc1cc(CC2c3c(Cl)cccc3C(=O)c3cccc(Cl)c32)cc(OC)c1OC`, for which the EC50 in data set [1] is above 50 µM. The molecule further registered a concentration for half-maximal inhibition (IC50) in the data set with HaCaT [3] above 50 µM.

As for `COc1ccc(C2c3c(Cl)cccc3C(=O)c3cccc(Cl)c32)cc1`, the EC50 in data set [1] was above 50 µM. In the data set on HaCaT [3], this molecule registered an IC50 of 20 µM.

With `COc1ccc(CC2c3c(Cl)cccc3C(=O)c3cccc(Cl)c32)cc1`, the EC50 in data set [1] was above 50 µM. The Activity in the data set with HaCaT [2] stood at 57.6 mU/ml. Moreover, in the data set on HaCaT [3], inhibition was half-maximal at 5 µM (IC50).

Take `COc1ccc(CC2c3c(Cl)cccc3C(=O)c3cccc(Cl)c32)cc1O`: the EC50 in data set [1] was above 50 µM. In addition, the Activity in the data set on HaCaT [2] worked out at 69.5 mU/ml. Also, the IC50 in the data set with HaCaT [3] is 0.7 µM.

Take `O=C1c2cccc(Cl)c2C(Cc2ccc(C(F)(F)F)cc2)c2c(Cl)cccc21`: in data set [1], the EC50 was above 50 µM. Moreover, the 50% inhibitory concentration (IC50) with HaCaT [3] is 25 µM.

Take `Cc1ccc(C2c3c(Cl)cccc3C(=O)c3cccc(Cl)c32)cc1`: the EC50 in data set [1] was above 50 µM. Besides, the IC50 with HaCaT [3] is above 50 µM.

Consider `O=C1c2cccc(Cl)c2C(Cc2cccc(O)c2)c2c(Cl)cccc21`, for which, in data set [1], the EC50 was above 50 µM. Besides, the IC50 in the data set with HaCaT [3] amounted to 15 µM.
